Laboratory results published in ChEMBL document CHEMBL1151445, “Molecular epidemiology and mechanisms of carbapenem resistance in Pseudomonas aeruginosa isolates from Spanish hospitals” (2007).
Values after ≈ are worked out from the molar mass of the structure shown.

Legend:
Pseudomonas aeruginosa [1] = experiment: Antimicrobial activity against carbapenem-resistant Pseudomonas aeruginosa clinical isolate assessed as resistant isolates; assay type: functional
Pseudomonas aeruginosa [2] = experiment: Antimicrobial activity against carbapenem-susceptible Pseudomonas aeruginosa clinical isolate assessed as resistant isolates; assay type: functional
Pseudomonas aeruginosa [3] = experiment: Antimicrobial activity against Pseudomonas aeruginosa GY3 producing blaVIM-2 by E-test; assay type: functional
Pseudomonas aeruginosa [4] = experiment: Antimicrobial activity against Pseudomonas aeruginosa PAO1 harboring pV2GY3 with blaVIM-2 and aac(6)'-32 by E-test; assay type: functional
Outline: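 Plasmid DNA from clinical strain GY3 was electroporated into PAO1. Transformants were selected on Luria-Bertani agar with 8 μg imipenem/ml and checked with MBL Etest strips and PCR for the MBL gene. MICs for the transformant were determined by Etest.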

Pseudomonas aeruginosa [5] = experiment: Antimicrobial activity against Pseudomonas aeruginosa PAO1 by E-test; assay type: functional
Escherichia coli [6] = experiment: Antimicrobial activity against Escherichia coli XL1-Blue harboring pGTAAC-32 with cloned aac(6)'-32 by E-test
Escherichia coli [7] = experiment: Antimicrobial activity against Escherichia coli XL1-Blue by E-test; assay type: functional
Pseudomonas aeruginosa [8] = experiment: Antimicrobial activity against carbapenem-resistant Pseudomonas aeruginosa clinical isolate; assay type: functional
Pseudomonas aeruginosa [9] = experiment: Antimicrobial activity against carbapenem-resistant Pseudomonas aeruginosa clinical isolate

| Compound | Activity (Pseudomonas aeruginosa [1]) [%] | Activity (Pseudomonas aeruginosa [2]) [%] | MIC (Pseudomonas aeruginosa [3]) [µg/mL] | MIC (Pseudomonas aeruginosa [4]) [µg/mL] | MIC (Pseudomonas aeruginosa [5]) [µg/mL] | MIC (Escherichia coli [6]) [µg/mL] | MIC (Escherichia coli [7]) [µg/mL] | MIC (Pseudomonas aeruginosa [8]) [µg/mL] | MIC (Pseudomonas aeruginosa [9]) [µg/mL] |
| --- | --- | --- | --- | --- | --- | --- | --- | --- | --- |
| CC(C)(O/N=C(\C(=O)N[C@@H]1C(=O)N2C(C(=O)[O-])=C(C[n+]3ccccc3)CS[C@H]12)c1csc(N)n1)C(=O)O [CEFTAZIDIME] | 46 | 11 | 16 (≈ 29.3 µM) | 24 (≈ 43.9 µM) | 1.5 (≈ 2.74 µM) | – | – | – | – |
| CO/N=C(\C(=O)N[C@@H]1C(=O)N2C(C(=O)[O-])=C(C[N+]3(C)CCCC3)CS[C@H]12)c1csc(N)n1 | – | – | 16 (≈ 33.3 µM) | 16 (≈ 33.3 µM) | 1.5 (≈ 3.12 µM) | – | – | – | – |
| CCN1CCN(C(=O)N[C@@H](C(=O)N[C@@H]2C(=O)N3[C@@H]2SC(C)(C)[C@@H]3C(=O)O)c2ccccc2)C(=O)C1=O [PIPERACILLIN] | 28 | 9 | 16 (≈ 30.9 µM) | 16 (≈ 30.9 µM) | 2 (≈ 3.86 µM) | – | – | – | – |
| C[C@H]1[C@H](NC(=O)/C(=N\OC(C)(C)C(=O)O)c2csc(N)n2)C(=O)N1S(=O)(=O)O [AZTREONAM] | – | – | 2 (≈ 4.59 µM) | 2 (≈ 4.59 µM) | – | – | – | – | – |
| NCC[C@H](O)C(=O)N[C@@H]1C[C@H](N)[C@@H](O[C@H]2O[C@H](CN)[C@@H](O)[C@H](O)[C@H]2O)[C@H](O)[C@H]1O[C@H]1O[C@H](CO)[C@@H](O)[C@H](N)[C@H]1O [AMIKACIN] | 19 | 9 | 64 (≈ 109 µM) | 48 (≈ 82 µM) | 3 (≈ 5.12 µM) | 1.5 (≈ 2.56 µM) | 0.75 (≈ 1.28 µM) | – | – |
| GENTAMICIN | 59 | 26 | 32 | 16 | 2 | – | 0.19 | – | – |
| CC1COc2c(N3CCN(C)CC3)c(F)cc3c(=O)c(C(=O)O)cn1c23 (stereo not drawn) [OFLOXACIN] | 68 | 32 | – | – | – | – | – | – | – |
| CC1(C)S[C@@H]2[C@H](NC(=O)[C@H](C(=O)O)c3ccsc3)C(=O)N2[C@H]1C(=O)O [TICARCILLIN] | 34 | 11 | > 256 | > 256 | 12 (≈ 31.2 µM) | – | – | – | – |
| NC[C@H]1O[C@H](O[C@H]2[C@H](O)[C@@H](O[C@H]3O[C@H](CO)[C@@H](O)[C@H](N)[C@H]3O)[C@H](N)C[C@@H]2N)[C@H](N)C[C@@H]1O [TOBRAMYCIN] | 44 | 9 | > 256 | 64 (≈ 137 µM) | 0.75 (≈ 1.6 µM) | 6 (≈ 12.8 µM) | 0.38 (≈ 0.813 µM) | – | – |
| C[C@@H](O)[C@H]1C(=O)N2C(C(=O)O)=C(SCCNC=N)C[C@H]12 [IMIPENEM ANHYDROUS] | 95 | – | > 32 | > 32 | 2 (≈ 6.68 µM) | – | – | – | – |
| O=C(O)c1cn(C2CC2)c2cc(N3CCNCC3)c(F)cc2c1=O [CIPROFLOXACIN] | – | – | > 32 | – | – | – | – | – | – |
| C[C@@H](O)[C@H]1C(=O)N2C(C(=O)O)=C(S[C@@H]3CN[C@H](C(=O)N(C)C)C3)[C@H](C)[C@H]12 [MEROPENEM] | 68 | – | 16 (≈ 41.7 µM) | 16 (≈ 41.7 µM) | 0.38 (≈ 0.991 µM) | – | – | 8 (≈ 20.9 µM) | 8 (≈ 20.9 µM) |
